Measurements collected from several papers.
Compare with care: the assays were run in different laboratories.
Target: Calcium/calmodulin-dependent protein kinase kinase 2 (CAMKK2, Homo sapiens, UniProt Q96RR4)

CC(C)(C)C(=O)c1sc(NC2CCCCC2)nc1N  remaining activity (enzyme activity; inhibitor; 10 µM): 83%
Oc1cccc(-c2nc(N3CCOCC3)c3oc4ncccc4c3n2)c1  remaining activity (enzyme activity; inhibitor; 10 µM): 114%
Cc1cnc(NC2CCOCC2)nc1-n1cnc(C(=O)NC(CN)c2cc(F)cc(Cl)c2)c1 (centres unmarked)  remaining activity (enzyme activity; inhibitor; radiometric; 1 µM): 81%
O=C(O)c1ccc2c3c1cccc3c(=O)n1c3ccccc3nc21  remaining signal (cell-free assay; 0.5 µM): 7.88%
Cc1c[nH]c2nccc(Oc3c(F)cc(Nc4cc(Cl)nc(N)n4)cc3F)c12  remaining binding (cell-free assay; competition with immobilised ligand; 0.1 µM): 98%
Cn1c2c(c3ccc(Cl)c(Cl)c31)C(C#N)C1(CCCC1)NC2=O (centres unmarked)  ΔTm (thermal stability; DSF; 10 µM): 0.3 °C
COc1cc(-c2cn(C3CCc4ccccc4N(CC(F)(F)F)C3=O)nn2)ccc1-n1ccc(C)n1 (centres unmarked)  remaining binding (cell-free assay; competition with immobilised ligand; 1 µM): 100%
O=C1Nc2ccc(Cl)cc2C1=Cc1cc(Cl)c(O)c(Cl)c1  remaining signal (cell-free assay; 0.5 µM): 51.5%
CN1CC(Oc2cnc(C#N)cc2-c2ccn3nc(NC(=O)C4CC4)cc3c2)C1  inhibition (enzyme activity; inhibitor; 1 µM): 5%
COc1cc(Nc2cnc(C#N)c(O[C@H](C)CN(C)C)n2)ncc1-c1cnn(C)c1  remaining activity (enzyme activity; inhibitor; radiometric; 10 µM): 71%
CN(C)c1nccc(-c2cnc3ncccn23)n1  remaining binding (binding; 1 µM): 100%
CS(=O)(=O)c1cc(C2(NC(=O)c3cncc4c3cnn4-c3ccc(F)cc3)CC2)ccn1  remaining binding (cell-free assay; competition with immobilised ligand; 1 µM): 75%
O=C(CSc1nc2nccnc2c(=O)n1CCc1ccccc1)Nc1nccs1  inhibition (enzyme activity; inhibitor; 10 µM): 5%
Cc1ccc(C(=O)NCc2ccsc2)cc1C#Cc1cn(C(C)C)c2ncnc(N)c12  activity vs control (enzyme activity; inhibitor; 1 µM): 110%
C[C@H](c1ccnc(Nc2nc3ccc(-c4cc(N(C)C)ncn4)cc3[nH]2)c1)N1CCN(C(=O)CC(F)(F)F)CC1  remaining binding (cell-free assay; competition with immobilised ligand; 0.1 µM): 77%
COc1cc(/C=C/C(=O)CC(=O)/C=C/c2ccc(O)c(OC)c2)ccc1O  activity vs control (enzyme activity; inhibitor; 1 µM): 44%
CN1CCC2(CC1)NC(=O)c1c(c3ccc(Cl)c(Cl)c3n1C)C2C#N (racemic)  ΔTm (thermal stability; DSF; 10 µM): 1 °C
Nc1nc(NC2CCCCC2)sc1C(=O)c1ccccc1  remaining activity (enzyme activity; inhibitor; 10 µM): 63%
CCS(=O)(=O)c1cc2cc(C[C@@](O)(CC(C)(C)c3ccc(F)cc3C(N)=O)C(F)(F)F)[nH]c2cn1  remaining binding (cell-free assay; competition with immobilised ligand; 1 µM): 56%
CS(=O)(=O)CCNCc1ccc(-c2ccc3ncnc(Nc4ccc(OCc5cccc(F)c5)c(Cl)c4)c3c2)o1  remaining signal (cell-free assay; 0.5 µM): 101%
O=C(Nc1cnn(-c2csc(C(=O)NC3COC3)c2)c1)Nc1ccccc1Cl  remaining activity (enzyme activity; inhibitor; 5 µM): 91.1%
CC(C)(C)c1nc2c(s1)c1nc(N)ncc1c1ccc(NS(=O)(=O)c3c(F)cccc3F)c(F)c12  remaining activity (enzyme activity; inhibitor; radiometric; 1 µM): 107%
Cn1c2c(Cl)c(Cl)ccc2c2cc[nH]c(=O)c21  ΔTm (thermal stability; DSF; 10 µM): 0.6 °C
CCOCCn1cc(C(=O)Nc2ccc(-n3nc(-c4cccnc4)cc3C(F)(F)F)cn2)ccc1=O  remaining binding (cell-free assay; competition with immobilised ligand; 1 µM): 100%
FC(F)(F)Oc1cccc(-c2cnc3ccc(-c4ccncc4)nn23)c1  activity vs control (enzyme activity; inhibitor; radiometric; 1 µM): 59%
O=C(Nc1ccc(Oc2ccc(F)cc2)cc1)N1CCc2ncccc2[C@H]1c1ccc(F)cc1  remaining binding (cell-free assay; competition with immobilised ligand; 1 µM): 100%
COc1cccc2c(NCc3ccccc3)nc(-n3c(N)nc4ccccc43)nc12  inhibition (target engagement in cells; inhibitor; chemoproteomics; 20 mM): -5.8%
CCCOc1ccc([C@H]2[C@H](C(=O)O)[C@@H](c3ccc4c(c3)OCO4)CN2CC(=O)Nc2c(CC)cccc2CC)cc1  remaining binding (cell-free assay; competition with immobilised ligand; 1 µM): 93%
CCCCNc1ncc2c(-c3ccc(F)cc3)nn(C[C@H]3CC[C@H](N)CC3)c2n1  inhibition (target engagement in cells; inhibitor; chemoproteomics; 20 mM): 33.4%
